Experimental data: ChEMBL document CHEMBL4814000, “Discovery of β-carboline-(phenylsulfonyl)furoxan hybrids as potential anti-breast cancer agents” (Bioorg Med Chem Lett, 2021)
Active and inactive are the calls of the source. The calls are words filed in the database; no cut-off is given here.

Columns and labels:
MDA-MB-231 [1] = assay: Inhibition of cell migration in human MDA-MB-231 cells assessed as inhibition of wound healing rate measured for 24 hrs by phase contrast microscopy; type: functional, cell-based
Summary of the method: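 Wound-healing: scratches made with pipette tips across MDA-MB-231 monolayers, then 24 h incubation at 0, 0.15, 0.3 or 0.6 μM; closure imaged by phase contrast microscopy and expressed as wound-healing rate; mean ± SD of three independent experiments.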

MDA-MB-231 [2] = assay: Induction of DNA damage in human MDA-MB-231 cells assessed as double-strand DNA breaks measured at 0.15 to 0.6 uM after 72 hrs by neutral comet assay; type: functional, cell-based; details: dose 0.15-0.6 µM
Summary of the method: (§1)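 Neutral comet assay for double-strand breaks in MDA-MB-231 cells incubated 72 h; head DNA%, tail DNA%, tail moment and Olive tail moment scored, the moments in arbitrary units; mean ± SD of three independent experiments, p < 0.05 versus control.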

MDA-MB-231 [3] = assay: Induction of cell cycle arrest in human MDA-MB-231 cells assessed as accumulation of cells at G2/M phase at 0.6 uM after 72 hrs by propidium iodide staining based flow cytometry (reference value: 10.90 %); type: functional
Summary of the method: (§2)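 Cell cycle: MDA-MB-231 cells held 72 h at 0, 0.15, 0.3 or 0.6 μM, harvested, PI-stained and analysed by flow cytometry for G1, S and G2/M percentages.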

MDA-MB-231 [4] = assay: Induction of cell cycle arrest in human MDA-MB-231 cells assessed as accumulation of cells at G1 phase at 0.6 uM after 72 hrs by propidium iodide staining based flow cytometry (reference value: 51.97 %); type: functional; summary of the method: as §2
MDA-MB-231 [5] = assay: Induction of DNA damage in human MDA-MB-231 cells assessed as increase olive tail moment measured at 0.15 to 0.6 uM after 72 hrs by neutral comet assay; type: functional, cell-based; details: dose 0.15-0.6 µM; summary of the method: as §1
MDA-MB-231 [6] = assay: Induction of DNA damage in human MDA-MB-231 cells assessed as increase in tail moment measured at 0.15 to 0.6 uM after 72 hrs by neutral comet assay; type: functional, cell-based; details: dose 0.15-0.6 µM; summary of the method: as §1
MDA-MB-231 [7] = assay: Induction of apoptosis in human MDA-MB-231 cells assessed as early apoptotic cells at 0.3 uM incubated for 72 hrs by annexin V-FITC staining based flow cytometry (reference value: 3.42%); type: functional
MDA-MB-231 [8] = assay: Induction of cell cycle arrest in human MDA-MB-231 cells assessed as accumulation of cells at S phase at 0.6 uM after 72 hrs by propidium iodide staining based flow cytometry (reference value: 37.12 %); type: functional; summary of the method: as §2
[9] = Nitric oxide releasing activity assessed as amount of NO release measured at 3 hrs by Griess assay; type: functional
Summary of the method: (§3)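 Griess assay measuring NO released by compounds in vitro over time; values are averages of three independent experiments.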

MDA-MB-231 [10] = assay: Induction of cell cycle arrest in human MDA-MB-231 cells assessed as accumulation of cells at G2/M phase at 0.15 uM after 72 hrs by propidium iodide staining based flow cytometry (reference value: 10.90 %); type: functional; summary of the method: as §2
MDA-MB-231 [11] = assay: Induction of DNA damage in human MDA-MB-231 cells assessed as reduction in head DNA measured at 0.15 to 0.6 uM after 72 hrs by neutral comet assay; type: functional, cell-based; details: dose 0.15-0.6 µM; summary of the method: as §1
MDA-MB-231 [12] = assay: Induction of cell cycle arrest in human MDA-MB-231 cells assessed as accumulation of cells at G1 phase at 0.3 uM after 72 hrs by propidium iodide staining based flow cytometry (reference value: 51.97 %); type: functional; summary of the method: as §2
MDA-MB-231 [13] = assay: Induction of DNA damage in human MDA-MB-231 cells assessed as increase in tail DNA measured at 0.15 to 0.6 uM after 72 hrs by neutral comet assay; type: functional, cell-based; details: dose 0.15-0.6 µM; summary of the method: as §1
MCF7 = assay: Antiproliferative activity against human MCF7 cells assessed as reduction in cell viability incubated for 72 hrs by CCK-8 assay; type: functional, cell-based; details: MCF7, 72 h
Summary of the method: (§4)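 CCK-8 viability assay on MCF-7 or MDA-MB-231 cells after 72 h compound exposure; IC50 taken as half inhibitory concentration, reported as mean ± SD of three independent experiments.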

MDA-MB-231 [14] = assay: Induction of apoptosis in human MDA-MB-231 cells assessed as necrotic cells at 0.6 uM incubated for 72 hrs by annexin V-FITC staining based flow cytometry (reference value: 1.05%); type: functional
MDA-MB-231 [15] = assay: Induction of apoptosis in human MDA-MB-231 cells assessed as early apoptotic cells at 0.15 uM incubated for 72 hrs by annexin V-FITC staining based flow cytometry (reference value: 3.42%); type: functional
MDA-MB-231 [16] = assay: Induction of apoptosis in human MDA-MB-231 cells assessed as viable cells at 0.6 uM incubated for 72 hrs by annexin V-FITC staining based flow cytometry (reference value: 93.86%); type: functional; details: read-out: Activity
MDA-MB-231 [17] = assay: Induction of apoptosis in human MDA-MB-231 cells assessed as necrotic cells at 0.15 uM incubated for 72 hrs by annexin V-FITC staining based flow cytometry (reference value: 1.05%); type: functional
MDA-MB-231 [18] = assay: Induction of apoptosis in human MDA-MB-231 cells assessed as late apoptotic cells at 0.15 uM incubated for 72 hrs by annexin V-FITC staining based flow cytometry (reference value: 1.67%); type: functional
MDA-MB-231 [19] = assay: Induction of apoptosis in human MDA-MB-231 cells assessed as viable cells at 0.3 uM incubated for 72 hrs by annexin V-FITC staining based flow cytometry (reference value: 93.86%); type: functional; details: read-out: Activity
MDA-MB-231 [20] = assay: Induction of cell cycle arrest in human MDA-MB-231 cells assessed as accumulation of cells at S phase at 0.15 uM after 72 hrs by propidium iodide staining based flow cytometry (reference value: 37.12 %); type: functional; summary of the method: as §2
MDA-MB-231 [21] = assay: Induction of ROS generation in human MDA-MB-231 cells incubated for 72 hrs by DCFH-DA staining-based flow cytometric analysis relative to control; type: functional, cell-based; details: dose microM <=0.6, time 72.0 hrs
Summary of the method: (§5)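 MDA-MB-231 cells exposed 72 h, then loaded with DCFH-DA and read on a FACScan flow cytometer as percent DCFH-DA-positive cells against DMSO-treated control; mean ± SD of three independent experiments.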

MDA-MB-231 [22] = assay: Induction of apoptosis in human MDA-MB-231 cells assessed as necrotic cells at 0.3 uM incubated for 72 hrs by annexin V-FITC staining based flow cytometry (reference value: 1.05%); type: functional
[23] = Nitric oxide releasing activity assessed as amount of NO release measured up to 24 hrs by Griess assay; type: functional; details: time hrs <=24; summary of the method: as §3
MDA-MB-231 [24] = assay: Induction of ROS generation in human MDA-MB-231 cells at 0.6 uM incubated for 72 hrs by DCFH-DA staining-based flow cytometric analysis (reference value: 3.04 %); type: functional; summary of the method: as §5
MDA-MB-231 [25] = assay: Inhibition of cell adhesion in human MDA-MB-231 cells measured for 24 hrs by phase-contrast microscope method; type: functional, cell-based; details: dose 0.15-0.6 µM
Summary of the method: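 Adhesion: MDA-MB-231 cells incubated with 0, 0.15, 0.3 or 0.6 μM, non-adherent cells washed off with PBS, attached cells counted by phase contrast microscopy; mean ± SD of three independent experiments.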

MDA-MB-231 [26] = assay: Induction of apoptosis in human MDA-MB-231 cells assessed as early apoptotic cells at 0.6 uM incubated for 72 hrs by annexin V-FITC staining based flow cytometry (reference value: 3.42%); type: functional
MDA-MB-231 [27] = assay: Antiproliferative activity against human MDA-MB-231 cells assessed as reduction in cell viability incubated for 72 hrs by CCK-8 assay; type: functional, cell-based; details: MDA-MB-231, 72 h; summary of the method: as §4
MDA-MB-231 [28] = assay: Induction of apoptosis in human MDA-MB-231 cells assessed as late apoptotic cells at 0.3 uM incubated for 72 hrs by annexin V-FITC staining based flow cytometry (reference value: 1.67%); type: functional
MDA-MB-231 [29] = assay: Induction of cell cycle arrest in human MDA-MB-231 cells assessed as accumulation of cells at G1 phase at 0.15 uM after 72 hrs by propidium iodide staining based flow cytometry (reference value: 51.97 %); type: functional; summary of the method: as §2
MDA-MB-231 [30] = assay: Induction of apoptosis in human MDA-MB-231 cells assessed as viable cells at 0.15 uM incubated for 72 hrs by annexin V-FITC staining based flow cytometry (reference value: 93.86%); type: functional; details: read-out: Activity
MDA-MB-231 [31] = assay: Antiinvasive activity against human MDA-MB-231 cells assessed as reduction in invasion incubated for 24 hrs by crystal violet staining based transwell assay; type: functional, cell-based; details: dose microM <=0.6, time 24.0 hrs
Summary of the method: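 Transwell: MDA-MB-231 cells seeded in chambers with 0, 0.15, 0.3 or 0.6 μM for 24 h; cells crossing stained with crystal violet, imaged and counted; mean ± SD of three independent experiments.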

MDA-MB-231 [32] = assay: Induction of cell cycle arrest in human MDA-MB-231 cells assessed as accumulation of cells at G2/M phase at 0.3 uM after 72 hrs by propidium iodide staining based flow cytometry (reference value: 10.90 %); type: functional; summary of the method: as §2
MDA-MB-231 [33] = assay: Induction of apoptosis in human MDA-MB-231 cells assessed as late apoptotic cells at 0.6 uM incubated for 72 hrs by annexin V-FITC staining based flow cytometry (reference value: 1.67%); type: functional
MDA-MB-231 [34] = assay: Induction of cell cycle arrest in human MDA-MB-231 cells assessed as accumulation of cells at S phase at 0.3 uM after 72 hrs by propidium iodide staining based flow cytometry (reference value: 37.12 %); type: functional; summary of the method: as §2

Structure (SMILES): COc1ccc(-c2nc(C(=O)NCCCOc3no[n+]([O-])c3S(=O)(=O)c3ccccc3)cc3c2[nH]c2ccccc23)cc1
- inhibition (MDA-MB-231 [1]): Dose-Dependent Effect
- Activity (MDA-MB-231 [2]): Active
- Activity (MDA-MB-231 [3]): 23.54%
- Activity (MDA-MB-231 [4]): 40.59%
- Activity (MDA-MB-231 [5]): Active
- Activity (MDA-MB-231 [6]): Active
- Activity (MDA-MB-231 [7]): 14.07%
- Activity (MDA-MB-231 [8]): 35.87%
- Activity [9]: 65 µM/L
- Activity (MDA-MB-231 [10]): 13.64%
- Activity (MDA-MB-231 [11]): Active
- Activity (MDA-MB-231 [12]): 42.88%
- Activity (MDA-MB-231 [13]): Active
- IC50 (MCF7): 0.89 µM
- Activity (MDA-MB-231 [14]): 1.61%
- Activity (MDA-MB-231 [15]): 8.28%
- viability at 0.6 µM (MDA-MB-231 [16]): 44.2%
- Activity (MDA-MB-231 [17]): 3.68%
- Activity (MDA-MB-231 [18]): 4.39%
- viability at 0.3 µM (MDA-MB-231 [19]): 72.3%
- Activity (MDA-MB-231 [20]): 35.82%
- Activity (MDA-MB-231 [21]): Dose-Dependent Effect
- Activity (MDA-MB-231 [22]): 3.7%
- Activity [23]: Active
- Activity (MDA-MB-231 [24]): 51.62%
- inhibition (MDA-MB-231 [25]): Dose-Dependent Effect
- Activity (MDA-MB-231 [26]): 29.88%
- IC50 (MDA-MB-231 [27]): 0.62 µM
- Activity (MDA-MB-231 [28]): 9.92%
- Activity (MDA-MB-231 [29]): 50.54%
- viability at 0.15 µM (MDA-MB-231 [30]): 83.6%
- Activity (MDA-MB-231 [31]): Active
- Activity (MDA-MB-231 [32]): 19.92%
- Activity (MDA-MB-231 [33]): 24.3%
- Activity (MDA-MB-231 [34]): 37.2%
